Source: ChEMBL document CHEMBL4359913, “Identification and characterization of benzo[d]oxazol-2(3H)-one derivatives as the first potent and selective small-molecule inhibitors of chromodomain protein CDYL” (Eur J Med Chem, 2019)
Calls of active or inactive are those of the source. No cut-off for these calls is given here. Where a SMILES comes first, the peptide text is derived from it. [ ]: non-standard residue; d: D form. The star is where a group is joined. Benzoyl(4-tBu) = CC(C)(C)c1ccc(C(=O)*)cc1; Lys(Et2) = CCN(CC)CCCC[C@H](N)C(=O)O

Tests used:
[1] = biological target: T1, Chromodomain Y-like protein (Homo sapiens) (UniProt Q9Y232); experiment: Inhibition of CDYL in human SH-SY5Y cells assessed as VGF mRNA expression at 50 to 200 uM incubated for 24 hrs by RT-qPCR analysis; format: cell-based
T1 sequence (whole entry): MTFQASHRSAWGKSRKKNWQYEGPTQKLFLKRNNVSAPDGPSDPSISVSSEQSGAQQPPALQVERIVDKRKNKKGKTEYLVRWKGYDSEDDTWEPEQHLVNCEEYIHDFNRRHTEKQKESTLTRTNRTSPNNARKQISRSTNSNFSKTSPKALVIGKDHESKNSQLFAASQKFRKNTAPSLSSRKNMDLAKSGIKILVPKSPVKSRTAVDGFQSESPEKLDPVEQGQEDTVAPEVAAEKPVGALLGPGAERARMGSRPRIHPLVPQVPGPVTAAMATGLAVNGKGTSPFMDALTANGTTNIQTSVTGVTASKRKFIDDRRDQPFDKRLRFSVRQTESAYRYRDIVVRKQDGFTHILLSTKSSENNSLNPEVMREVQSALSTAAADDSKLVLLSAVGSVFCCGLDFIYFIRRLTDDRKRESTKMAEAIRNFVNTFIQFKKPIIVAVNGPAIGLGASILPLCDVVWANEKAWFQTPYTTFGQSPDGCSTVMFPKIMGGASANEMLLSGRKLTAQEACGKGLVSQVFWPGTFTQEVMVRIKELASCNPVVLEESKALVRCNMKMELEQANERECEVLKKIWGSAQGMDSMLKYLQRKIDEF
Method in brief: (§1)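 SH-SY5Y or HEK-293T cells grown in DMEM with 10% FBS and treated with compound for 24 h. mRNA quantified by SYBR green RT-qPCR after DNase treatment, 2^-ΔΔCt method with GAPDH as reference, relative to DMSO. Mean ± S.E.M. of triplicate experiments, Student's t-test.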

[2] = biological target: T1, Chromodomain Y-like protein (Homo sapiens); experiment: Inhibition of CDYL in human SH-SY5Y cells assessed as MYT1 mRNA expression at 50 to 200 uM incubated for 24 hrs by RT-qPCR analysis; format: cell-based; method in brief: as §1
[3] = biological target: T1, Chromodomain Y-like protein (Homo sapiens); experiment: Inhibition of CDYL in human HEK293T cells assessed as increase in VGF mRNA expression at 50 to 200 uM incubated for 24 hrs by RT-qPCR analysis; format: cell-based; method in brief: as §1
[4] = biological target: T2, Chromodomain Y-like protein (Homo sapiens, UniProt Q9Y232); experiment: Binding affinity to recombinant human N-terminal GST-tagged CDYL (1 to 60 residues) expressed in Escherichia coli […] by SPR analysis
T2 sequence (Q9Y232 whole entry): T1 sequence (whole entry)
Method in brief: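 GST-tagged chromodomain expressed in E. coli BL21 with 0.2 mM IPTG at 28 °C for 6 h. Purified on GSTrap, tag removed with PreScission protease. Amine-coupled to CM5 chip at pH 4.0–4.5 (5000–10000 RU). Compound run as a 1.5- or 2-fold series from 100 µM in PBSP with 5% DMSO, 25 °C, 30 µL/min, 60 s association and 60 s dissociation.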

[5] = biological target: T1, Chromodomain Y-like protein (Homo sapiens); experiment: Inhibition of CDYL in human HEK293T cells assessed as increase in MYT1 mRNA expression at 50 to 200 uM incubated for 24 hrs by RT-qPCR analysis; format: cell-based; method in brief: as §1
[6] = biological target: T1, Chromodomain Y-like protein (Homo sapiens); experiment: Inhibition of CDYL in human HEK293T cells assessed as increase in BDNF mRNA expression at 50 to 200 uM incubated for 24 hrs by RT-qPCR analysis; format: cell-based; method in brief: as §1
[7] = biological target: T1, Chromodomain Y-like protein (Homo sapiens); experiment: Inhibition of CDYL in human SH-SY5Y cells assessed as BDNF mRNA expression at 50 to 200 uM incubated for 24 hrs by RT-qPCR analysis; format: cell-based; method in brief: as §1
[8] = biological target: T3, Chromobox protein homolog 7 (Homo sapiens, UniProt O95931); experiment: Binding affinity to recombinant human N-terminal GST-tagged CBX7 (1 to 62 residues) expressed in Escherichia coli […] by SPR analysis
T3 sequence (O95931 whole entry): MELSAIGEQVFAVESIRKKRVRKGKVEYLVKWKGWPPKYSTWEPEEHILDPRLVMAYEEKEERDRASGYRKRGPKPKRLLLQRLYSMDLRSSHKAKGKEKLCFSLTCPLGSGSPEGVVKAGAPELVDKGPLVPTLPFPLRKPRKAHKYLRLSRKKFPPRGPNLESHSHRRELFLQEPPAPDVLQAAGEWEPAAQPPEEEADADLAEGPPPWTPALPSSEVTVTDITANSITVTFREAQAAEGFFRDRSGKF
Method in brief: (§2)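 Chromodomain expressed with N-terminal GST tag in E. coli BL21 (IPTG 0.2 mM at OD600 0.6–0.8, 28 C for 6 h), GSTrap purified, tag cleaved by PreScission protease, amine-coupled to CM5 chip at pH 4.0–4.5 (5000–10000 RU). […] Mean ± SD of at least two replicates, each in duplicate.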

[9] = biological target: T4, Testis-specific chromodomain protein Y 1 (Homo sapiens, UniProt Q9Y6F8); experiment: Binding affinity to recombinant human N-terminal GST-tagged CDY1 (1 to 65 residues) expressed in Escherichia coli […] by SPR analysis; method in brief: as §2
T4 sequence (Q9Y6F8 whole entry): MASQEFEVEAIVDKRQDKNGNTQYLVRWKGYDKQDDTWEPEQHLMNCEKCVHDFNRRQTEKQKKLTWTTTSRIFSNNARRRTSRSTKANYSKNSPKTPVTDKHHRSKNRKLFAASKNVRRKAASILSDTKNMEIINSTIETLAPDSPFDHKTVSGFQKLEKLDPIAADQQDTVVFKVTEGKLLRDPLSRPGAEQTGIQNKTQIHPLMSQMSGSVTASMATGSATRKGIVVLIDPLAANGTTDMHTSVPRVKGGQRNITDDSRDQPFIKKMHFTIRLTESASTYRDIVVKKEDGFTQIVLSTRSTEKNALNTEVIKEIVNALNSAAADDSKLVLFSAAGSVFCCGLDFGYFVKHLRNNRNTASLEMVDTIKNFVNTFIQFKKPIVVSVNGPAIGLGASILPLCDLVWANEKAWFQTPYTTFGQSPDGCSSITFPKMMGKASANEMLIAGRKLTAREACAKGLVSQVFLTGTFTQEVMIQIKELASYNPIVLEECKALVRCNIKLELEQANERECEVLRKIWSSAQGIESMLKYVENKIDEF

[10] = biological target: T1, Chromodomain Y-like protein (Homo sapiens); experiment: Inhibition of CDYL in human SH-SY5Y cells assessed as increase in VGF mRNA expression incubated for 24 hrs by RT-qPCR analysis; format: cell-based; method in brief: as §1
[11] = biological target: T1, Chromodomain Y-like protein (Homo sapiens); experiment: Inhibition of CDYL in human SH-SY5Y cells assessed as increase in BDNF mRNA expression incubated for 24 hrs by RT-qPCR analysis; format: cell-based; method in brief: as §1
[12] = biological target: T1, Chromodomain Y-like protein (Homo sapiens); experiment: Inhibition of CDYL in human SH-SY5Y cells assessed as increase in MYT1 mRNA expression incubated for 24 hrs by RT-qPCR analysis; format: cell-based; method in brief: as §1
HEK-293T = experiment: Cytotoxicity against human HEK293T cells assessed as reduction in cell viability incubated for 24 hrs by CCK8 assay
SH-SY5Y = experiment: Cytotoxicity against human SH-SY5Y cells assessed as reduction in cell viability incubated for 24 hrs by CCK8 assay
[13] = biological target: T1, Chromodomain Y-like protein (Homo sapiens); experiment: Effect on CDYL-mediated MYT1 mRNA expression in human HEK293T cells up to 200 uM incubated for 24 hrs by RT-qPCR analysis; format: cell-based
[14] = biological target: T1, Chromodomain Y-like protein (Homo sapiens); experiment: Effect on CDYL-mediated MYT1 mRNA expression in human SH-SY5Y cells up to 200 uM incubated for 24 hrs by RT-qPCR analysis; format: cell-based
[15] = biological target: T1, Chromodomain Y-like protein (Homo sapiens); experiment: Inhibition of CDYL in human SH-SY5Y cells assessed as increase in MYT1 mRNA expression at 100 uM incubated for 24 hrs by RT-qPCR analysis; format: cell-based
Method in brief: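 SH-SY5Y cells exposed to 100 µM compound for 24 h. MYT1 mRNA measured by RT-qPCR: DNase treatment, SYBR green, 2^-ΔΔCt with GAPDH as internal control. Mean ± S.E.M. of triplicate experiments.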

| Compound | Activity [3] | Kd [4] | Activity [5] | Activity [6] | Kd [8] | Kd [9] | Activity [12] | also measured |
| --- | --- | --- | --- | --- | --- | --- | --- | --- |
| COc1ccc2oc(=O)n(CC(=O)N3CCC(N4CCCC4)CC3)c2c1 | inactive | 12.5 µM | inactive | inactive | 8.2 µM |  |  | Activity [1]: inactive; Activity [2]: inactive; Activity [7]: inactive |
| O=C(Cn1c(=O)oc2ccccc21)c1ccc2ccccc2c1 | Active | 2.6 µM | Active | Active | 14.2 µM | 41.7 µM | Dose-dependent effect | Activity [10]: Dose-dependent effect; Activity [11]: Dose-dependent effect |
| COc1cccc(C(=O)CC2(O)C(=O)Nc3ccc(Cl)cc32)c1 (racemic) |  | 4.9 µM |  |  | 84.4 µM |  | Dose-dependent effect | IC50 (HEK-293T): 56.1 µM; IC50 (SH-SY5Y): 68.1 µM |
| CCN(CC)CCCC[C@H](NC(=O)[C@H](CC(C)C)NC(=O)[C@H](C)NC(=O)[C@H](Cc1ccccc1)NC(=O)c1ccc(C(C)(C)C)cc1)C(=O)N[C@@H](CO)C(=O)OC ({Benzoyl(4-tBu)}-FAL[Lys(Et2)]S-OMe) |  | 5.6 µM |  |  |  |  |  | Activity [13]: inactive; Activity [14]: inactive |
| CCc1ccc(C(=O)CC2(O)C(=O)Nc3ccc(Cl)cc32)cc1 (centres undefined) |  | 55.6 µM |  |  | 12.1 µM | 33.5 µM |  | Activity [15]: Active |
